Laboratory results from the EternaBench riboswitch data.

Test system: MS2 coat protein
Test: apparent Kd, MS2 coat protein; higher = weaker binding; RNA-MaP array; FMN 200 µM where present
How it was run: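 Designs on Illumina sequencing-chip clusters, transcribed by stalled E. coli RNA polymerase, were exposed to SNAP-549-labelled MS2 coat protein in doubling steps from 0.7 or 1.5 nM up to 3 µM, without and then with constant ligand. The buffer held 100 mM Tris-HCl pH 7.5, 80 mM KCl, 4 mM MgCl2, BSA, DTT, yeast tRNA and Tween-20. Apparent Kd values are medians of filtered per-cluster binding-curve fits to green signal normalised to red-channel RNA signal and control-cluster median Fmax.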

[1] = designed as: OFF switch for flavin mononucleotide, no ligand
[2] = ligand present: flavin mononucleotide, designed as: OFF switch for flavin mononucleotide
[3] = designed as: ON switch for flavin mononucleotide, no ligand
[4] = ligand present: flavin mononucleotide, designed as: ON switch for flavin mononucleotide

Sequence	apparent Kd [1] [µM]	apparent Kd [2] [µM]	apparent Kd [3] [µM]	apparent Kd [4] [µM]
CACCGUUAAAGAGGAUAUCGUACAUGAGGAUCACCCAUGUAAUAAAUGAGAAUUUCGGAUGUAUGCGAGAAGGCUUAAAUCGGC	0.0529	0.0483	–	–
AAUAAACAUGAGGAUCACCCAUGUGAGGAUAUGGUAUUAUUUGGACAGUUAUGAUAUACCAGAAGGCACAAAUA	0.028	0.0468	–	–
ACAUUUAAUACAGGAUAUGUUAGUAUACAGUAGAUUGGUUAUUACACAACAACAGAAGGGUAGUACAUGAGGAUCACCCAUGUA	–	–	0.0156	0.0121
UGGUACUAGGGAGGAUAUUGGAAGAUACAUGAGGAUCACCCAUGUUUAAGAAUGCCGAGAGGCAACUAGAAGGCCCUAGUACCU	–	–	0.00837	0.00509
CGUGCGUAUGUGAGGAUAUGCUGGUCCUUGGAUCGGCAGAAGGCACAUGAGGAUCACCCAUGUGGUGUCGUCCA	0.0858	0.0645	–	–
UGGUACUAGGGAGGAUAUGGGAAGAUACAUGAGGAUCACCCAUGUUUAAGAAUGCCGAGACGCAACUAGAAGGCCCUAGUACCU	–	–	0.354	0.0209
UUAUACAUGAGGAUCUCCCAUGACAUGAGGAUCACCCAUGUGCAGGAUAUACGUGUUAUAAUAUAGUAGAAGGGCAGUCUAUGU	0.0272	0.0665	–	–
UCAUGCAUAGCGAUAUGAUCGAGAGAUCAUGUCGCUAAAUUUAGAAGGACAUGAGGAUCACCCAUGUAGGAUAUGGGAGCAUGC	–	–	0.419	0.0593
AGCUACGUUUCGUAGCAGUGUCAUCGAGAAGGCUCAAAUACAUGAGGAUCACCCAUGUUAACAUGGGAGGAUAUCGAUGAUACA	–	–	0.0636	0.00786
AGGAAGUUAGGAUAUGCUGCUCGUCACUUGCGUGAUGAGUAGCAGAAGGGACAUGAGGAUCACCCAUGUAAAGA	0.0368	0.0219	–	–
UGCCGUAGAGGAUAUACAUUGAAUUAGAUUCAUGUAAAACUACAUGAGGAUCACCCAUGUAGAAGGCUAUGGCU	0.0166	0.0245	–	–
CCUCGACAUGAGGAUCACCCAUGUCAGGAUAUUGUGUCUCGGGUUUUUUACCGUUAGGCAAGAAGGGAUGUGUG	0.0221	0.0232	–	–
CAGCUGAAUGUGAGGAUAUUACGAGCUGCGGCUCGUGAGAAGGCACAUGAGGAUCACCCAUGUCUCAACAGCUG	0.0372	0.741	–	–
AAACAUGUCCGAGGAUAUCUGGAAACAUUUUCAAGAGAAGGCGGACAUGAGGAUCACCCAUGUCUCUCCUCAUCAACUACAAUU	0.00831	0.0581	–	–
AUUUAUGGCCAGAAGGACAUGAGGAUCACCCAUGUAGGAUAUGGACGAUUUUGCUCGGCGGUUUUUUUAGGAAGCACCGGUGGU	–	–	0.0124	0.00714
GAUUAACAUGAGGAUCACCCAUGUCGUUUUAUGGGAGGAUAUACGUGGACCGUAGUCCGCGUAGAAGGCCUAAUUG	–	–	0.125	0.0304
UGAGCUUGAGGAUAUACAUGACGUGCCGUAGCACGAGGUCUACAUGAGGAUCACCCAUGUAGAAGGCAAGUUCU	0.0296	0.192	–	–
UUAUUUAUACAAGGAUAUCUAUUGUUAAUUCGACUUACAUGAGGAUCACCCAUGUUUUUAUGUUUAGAGAAGGUGUAAUUUCUG	–	–	0.0258	0.0264
ACGUGACGGAGCGCGAGUGGACGGAGAAGGCAGACAUGAGGAUCACCCAUGUGAGCCUGCUAUUCUGAGGAUAUCCGUCCGCAC	0.0325	0.203	–	–
UAGUAUAAGGGCAUUACACAUGAGGAUCACCCAUGUACGUUAGAGGAUAUGCAUUACAGUUGAAAGUAGAAGGUUAGAGAAGGG	0.0405	0.0465	–	–
CUAGACUUAUCAGGAUAUCAUCGCGUGGAUUAACCCUGUGAUUACAUGAGGAUCACCCAUGUGCUUGAGAAGGGAUUACUAUUU	0.0288	0.114	–	–
GCCGAACAUGAGGAUCACCCAUGUCUGGGUAAUUAAGGAUAUGGGAAGGCUUUGCCGUGGCCAGAAGGUGGUUAUC	–	–	0.171	0.108
GUAGCAUACUGAGGAUAUUCAUACCGGAAACGGACAUGAGGAUCACCCAUGUUAUAUAAAUAUUUGGAGAAGGCAGAAUGCUAC	–	–	0.0194	0.0132
AGUUAGAUAGCGAUAUGAUCGAGAGAUCAUGUCGCUAAAUUUAGAAGGACAUGAGGAUCACCCAUGUAGGAUAUGGGAGUAGAA	–	–	0.143	0.0593

Sequence	apparent Kd [1] [µM]	apparent Kd [2] [µM]	apparent Kd [3] [µM]	apparent Kd [4] [µM]
CUCUCACAGUCAGGAUAUGACGCGGAACAUGAGGAUCACCCAUGUGACGUCCCUCCAUGUACCCGUCAGAAGGGAUUAAUGGAC	0.72	0.48	–	–
UACAUGAGGAUCACCCAUGUUUUGUCGUGUAUGGUAUUUAUCUAGGAUAUCAAUGUAUUUAUGUAUGAGAAGGAGAAUAUUAAU	0.0457	0.0373	–	–
UAGGUUCGAGGAUAUACAUAGAUACAGAUACAUGUAGACGUACAUGAGGAUCACCCAUGUAGAAGGCGAAUAUA	0.0809	0.186	–	–
AGCUGUGGCCGAGGAUAUCUAAACCUUCAAACCGAAAUAUAAUCGGACAUGAGGAUCACCCAUGUAGAGAAGGCGGUCUCAGCA	0.0133	0.0288	–	–
UAUGGUUAAGUCAGGAUAUGCUCAUAGAGGUCUGUGCAGAAGGGACAUGAGGAUCACCCAUGUAUGGUAGUGUU	0.194	0.24	–	–
UUAAGGGACUGAGGAUAUACAUGAAUUAUGUUUGUAGAAGGCAGAUUGUUAGUUUAUUCACUAUACAUGAGGAUCACCCAUGUU	0.0251	0.0206	–	–
AAGGUGUUAGGAUAUCGUAGUUUGAGGCAGACGGGAUUUUGCGAGAAGGAACAUGAGGAUCACCCAUGUAGGAU	0.0272	0.0304	–	–
AAAAAAAAAAGUCAGGAUAUACAAAUUUUUACAUGAGGAUCACCCAUGUUAAAGAAAAAAAAAAAGUAGAAGGGACAAAAAAAAAA	–	–	0.0251	0.0149
CCACGUCACAUUUACAUGAGGAUCACCCAUGUCGAAAGACAUGAGGAUAUGCAUCCUAAUUGGAUGCAGAAGGCAUGGACGUGG	–	–	0.276	0.274
AAAAAAAGAUCACAGGAUAUACGAAAAAAAACAUGAGGAUCACCCAUGUAAAAAAAAAAAAAAAAGUAGAAGGGUGAUCCAAAAAA	–	–	0.16	0.279
CACCGCGACAAUGCGGUGUCACAUGAGGAUCACCCAUGUUCACAGGAUAUGCGAUAGCCAACGAAGCAGAAGGGUGAUUACUUA	–	–	0.0323	0.172
AUUACAUGAGGAUCACCCAUGUACGGCACGUUUCAAAACACUGAGGAUAUACGAUAUGUAGGAACGUAGAAGGCAGUGGGUGCA	–	–	0.0997	0.034
AAAAUGUCAGGAUAUGCGAAGGCGUCUGACGGACGAGGAUUGCAGAAGGGACAUGAGGAUCACCCAUGUAAAAA	0.0545	0.138	–	–
UGUCGGAGCAGAGGAUAUUACAUGAGGAUCACCCAUGUAUGAACCAAUAGCUGGAAACAGCAAUGUAAGAAGGCUGCACCGACA	0.0126	0.178	–	–
CGGCGGAAAGGAUAUGCAGUUAUAUCAAAAUGUGGGCCACGACAUGAGGAUCACCCAUGUAGAAGGUUCAGCCG	0.016	0.0134	–	–
AGAAACUACGAGAAGGACAUGUGGUCCAAAAGAAACAUGAGGAUCACCCAUGUAGGAUAUCGUAGUUUCAGGAUCGUGAGAUCA	0.28	0.0568	–	–
AGAGACCUCACAGGAUAUGCUGGACUUUGUCCAGCAGAAGGGUGAAAACAUGAGGAUCACCCAUGUAUGGUCUCCAAAUUUAAA	–	–	0.186	0.0121
GUCGGAAACGACAAAAGUAUGGAUCCAGAAGGCAUGAUACAUGAGGAUCACCCAUGUCUAAGACAUGAGGAUAUGGAUCCAUAC	–	–	0.0137	0.00477
UUUGUUUGCGGAGGAUAUAUAAGUGGAUCACCCAUAGAAGGCCGAACAUGAGGAUCACCCAUGUUACAUGAGGAUCACCCAUGU	0.0458	0.0515	–	–
AUCAGCUCGUCAGGAUAUACGUCACUGCGUCAGCAGUGUUGUAAGAUCACAUGAGGAUCACCCAUGUAGAAGGGACGAGCUGAU	0.00591	0.0102	–	–
ACUAUACGAGGAUAUACUGUCAGUACUCAGAGGUUAAUGUGACAUGAGGAUCACCCAUGUAGAAGGCGUUUACU	0.0289	0.0313	–	–
GGAUAGGACAGAGGAUAUACAGAUAGGAUCUACUAUCAAACAGUCCUUACAUGAGGAUCACCCAUGUAGAAGGCUGUCCUAUCG	0.0194	0.0874	–	–
AAAAGACAUGAGGAUCACCCAUGUUAAGACGUGGGAGGAUAUGCAUGGCAAACAUGCUGUGCAGAAGGCCCGUGUC	–	–	0.0584	0.0231
UGCAUGGUAGGAUAUACGGAACAUUAGGGUUUGUUAUGUGGACAUGAGGAUCACCCAUGUAGAAGGGCCGUGCU	0.0459	0.0723	–	–
